Source: PubChem BioAssay
Only some compounds are listed: those with a hit (about 2.3% of all), similar ones and a draw of the others.
TRPC6 activator – activators of mouse TRPC6 channel | HEK293-TRPC6 membrane potential dye fluorescence; hits give high values | Q61143 | B-score at 10 µM | 310,000 tested, 0.13% active;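 active means B-score of the integrated fluorescence ratio above library mean plus 3 SD, and starting fluorescence ratio within library mean plus 5 SD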;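 further: higher score means more depolarization so channel activation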
Target sequence (Q61143 whole entry, looked up): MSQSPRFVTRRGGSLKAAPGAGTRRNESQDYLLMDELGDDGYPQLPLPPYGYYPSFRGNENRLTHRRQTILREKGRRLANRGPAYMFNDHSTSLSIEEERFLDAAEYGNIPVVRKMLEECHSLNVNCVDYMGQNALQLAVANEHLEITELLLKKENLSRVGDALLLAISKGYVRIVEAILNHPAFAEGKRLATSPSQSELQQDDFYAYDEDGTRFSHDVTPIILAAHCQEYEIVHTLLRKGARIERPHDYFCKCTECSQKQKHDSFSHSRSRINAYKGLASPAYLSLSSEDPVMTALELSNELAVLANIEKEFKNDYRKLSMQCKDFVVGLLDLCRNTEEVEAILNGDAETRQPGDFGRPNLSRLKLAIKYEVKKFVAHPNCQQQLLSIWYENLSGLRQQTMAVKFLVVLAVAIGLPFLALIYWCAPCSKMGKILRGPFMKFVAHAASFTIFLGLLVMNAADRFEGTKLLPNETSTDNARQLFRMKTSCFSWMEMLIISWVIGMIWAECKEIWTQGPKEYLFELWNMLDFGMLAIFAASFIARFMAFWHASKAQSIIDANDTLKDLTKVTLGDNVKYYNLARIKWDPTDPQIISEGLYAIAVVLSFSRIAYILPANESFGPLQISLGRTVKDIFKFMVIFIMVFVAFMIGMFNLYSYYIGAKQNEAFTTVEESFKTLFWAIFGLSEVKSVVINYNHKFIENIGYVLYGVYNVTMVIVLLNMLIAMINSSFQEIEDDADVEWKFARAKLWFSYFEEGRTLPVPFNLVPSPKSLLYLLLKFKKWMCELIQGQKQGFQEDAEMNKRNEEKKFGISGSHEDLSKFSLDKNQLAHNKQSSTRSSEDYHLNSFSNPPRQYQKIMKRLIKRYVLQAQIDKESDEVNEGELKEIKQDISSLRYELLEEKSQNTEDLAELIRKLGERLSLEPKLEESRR
TRPC4 potent – allosterically enhances the mouse TRPC4 cation channel; B-score at 10 µM; HEK293 TRPC4beta/mu-opioid, DAMGO EC20, Fluo-4 Ca2+ flux; hits give high values; 310,000 tested, 0.42% active;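 active means B-score of calcium response area above 5 SD of library B-scores, with initial fluorescence ratio within 5 SD of library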;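 further: B-score of integrated fluorescence ratio over time as area under calcium response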
TRPC4 act – activators of mouse TRPC4 channel. HEK293 TRPC4beta/mu-opioid, Fluo4 calcium fluorescence; hits give high values. B-score at 10 µM. 310,000 tested, 0.49% active;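 active means B-score above 5 SD of library B-scores, and initial fluorescence ratio not above library mean plus 5 SD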;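 further: positive B-score marks a calcium rise read as TRPC4 activation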
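System: HEK293 cells stably co-expressing mouse TRPC4beta and mu-opioid receptor; Schedule: Fluo4 dye loading 45 min at room temperature, 110 s recording; Detection: Fluo4 fluorescence, kinetic; Evaluation: B-scored integrated calcium fluorescence ratio; Controls: buffer (low) and maximal DAMGO (high).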
TRPC6 inhibitor – blocks the mouse TRPC6 cation channel; Q61143; HEK293-TRPC6, membrane potential dye, ACh-evoked depolarization; hits give low values; B-score at 10 µM; 310,000 tested, 1.1% active; AID 2553;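 active means B-score under library mean minus 3 SD, initial fluorescence not abnormally high, positive integrated signal ratio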;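 further: B-score derived from integrated fluorescence ratio over the kinetic read; more negative B-score means stronger inhibition of depolarization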
TRPC4 inh – TRPC4 (mouse) channel inhibition | Q9QUQ5 | HEK293 TRPC4beta/mu-opioid, DAMGO-evoked Fluo4 calcium flux; hits give low values | B-score at 10 µM | 300,000 tested, 0.39% active | AID 2247;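 active means B-score over 3 SD under the library average, no early fluorescence shift, positive overall ratio signal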
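Assay system: HEK293 cells with stable TRPC4beta plus mu-opioid receptor expression. Dosing: single dose. Measured by: Fluo4 Ca2+ flux fluorescence. Also added: DAMGO in two steps, submaximal then maximal. Read-out: B score from integrated Fluo4 fluorescence ratio.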
Numbers without * were called inactive.

For Brc1ccc2[nH]c3c(NCc4ccccn4)ncnc3c2c1 the results were TRPC6 activator inactive, TRPC4 potent inactive, TRPC4 act 61*, TRPC6 inhibitor inactive and TRPC4 inh inactive.
Screening CN(C)c1ccc(CNCCC(Cc2ccccc2)c2ccco2)cc1 (stereo not drawn) returned TRPC6 activator inactive, TRPC4 potent inactive, TRPC4 act 46*, TRPC6 inhibitor inactive and TRPC4 inh inactive.
`O=C(c1cccc(OC2CCN(Cc3ccc(F)cc3Cl)CC2)c1)N1CCCC1` gave TRPC6 activator inactive, TRPC4 potent inactive, TRPC4 act inactive, TRPC6 inhibitor inactive and TRPC4 inh inactive.
Screening C#CCN(Cc1ccco1)C(=O)c1ccc(OC2CCN(Cc3ccccn3)CC2)cc1 returned TRPC6 activator inactive, TRPC4 potent inactive, TRPC4 act inactive, TRPC6 inhibitor inactive and TRPC4 inh inactive.
Cc1ccc(C)c(-n2cc(CNC(C)Cn3cncn3)c(-c3ccccc3)n2)c1 (stereo not drawn) was read as TRPC6 activator inactive, TRPC4 potent inactive, TRPC4 act 66*, TRPC6 inhibitor inactive and TRPC4 inh inactive.
For CCCCOc1c(Cl)cc(CNC(C)(C)CO)cc1OCC the results were TRPC6 activator inactive, TRPC4 potent inactive, TRPC4 act inactive, TRPC6 inhibitor inactive and TRPC4 inh inactive.
O=c1cc(N2CCCCC2)c(-c2ccccc2)nn1Cc1ccccc1Cl was read as TRPC6 activator inactive, TRPC4 potent 14*, TRPC4 act inactive, TRPC6 inhibitor inactive and TRPC4 inh inactive.
CCOc1cc(/C=N/NC(=O)C(O)(c2ccccc2)c2ccccc2)ccc1OC(=O)c1ccco1 was read as TRPC6 activator inactive, TRPC4 potent inactive, TRPC4 act inactive, TRPC6 inhibitor inactive and TRPC4 inh inactive.
Screening Cc1cc(C)cc(NC(=S)N2CCN(c3ncc(C(F)(F)F)cc3Cl)CC2)c1 returned TRPC6 activator inactive, TRPC4 potent inactive, TRPC4 act 141*, TRPC6 inhibitor inactive and TRPC4 inh inactive.
For CC1CC(C)CN(CCCNC(=O)c2ccc(N3CCCC3=O)cc2)C1 (stereo not drawn) the results were TRPC6 activator inactive, TRPC4 potent 25*, TRPC4 act inactive, TRPC6 inhibitor inactive and TRPC4 inh inactive.
Screening Cc1cccc(C)c1OCC(O)CN (stereo not drawn) returned TRPC6 activator inactive, TRPC4 potent inactive, TRPC4 act 163*, TRPC6 inhibitor inactive and TRPC4 inh inactive.
Screening COc1cccc(C2/C(=C(\O)c3ccc4c(c3)OCCO4)C(=O)C(=O)N2CCCN2CCOCC2)c1OC (stereo not drawn) returned TRPC6 activator inactive, TRPC4 potent inactive, TRPC4 act inactive, TRPC6 inhibitor inactive and TRPC4 inh inactive.
For N=c1n(Cc2ccc(Cl)cc2)c2ccccc2n1CC(O)COc1ccccc1 (stereo not drawn) the results were TRPC6 activator inactive, TRPC4 potent inactive, TRPC4 act 86*, TRPC6 inhibitor inactive and TRPC4 inh inactive.
For O=C(NCc1ccccc1Cl)c1cnc2ccccc2n1 the results were TRPC6 activator inactive, TRPC4 potent 56*, TRPC4 act inactive, TRPC6 inhibitor inactive and TRPC4 inh inactive.
Screening O=C1CC(c2ccccc2F)c2c(c3ccccc3[nH]c2=O)O1 (stereo not drawn) returned TRPC6 activator inactive, TRPC4 potent inactive, TRPC4 act inactive, TRPC6 inhibitor inactive and TRPC4 inh inactive.
For O=C(O)c1cc(N2C(=O)C3C4C=CC(C4)C3C2=O)ccc1N1CCOCC1 (stereo not drawn) the results were TRPC6 activator inactive, TRPC4 potent inactive, TRPC4 act inactive, TRPC6 inhibitor inactive and TRPC4 inh inactive.
CCCN(CCC)CCNC(=O)CCC(=O)Nc1ccc2nc(N3CCN(C)CC3)cc(C)c2c1 was read as TRPC6 activator inactive, TRPC4 potent inactive, TRPC4 act 87*, TRPC6 inhibitor inactive and TRPC4 inh inactive.
Screening COc1ccccc1Nc1nc(N)nc(CN2CCC(C)CC2)n1 returned TRPC6 activator inactive, TRPC4 potent inactive, TRPC4 act inactive, TRPC6 inhibitor inactive and TRPC4 inh inactive.
Screening CSc1nc(C(C)C)ccc1CNC(=O)CC(C)c1ccccc1 (stereo not drawn) returned TRPC6 activator inactive, TRPC4 potent inactive, TRPC4 act inactive, TRPC6 inhibitor inactive and TRPC4 inh inactive.
